ChEMBL document CHEMBL1649480, “Farnesol-induced apoptosis in Candida albicans” (2009)
Activity calls are given as the source filed them. The rule behind the calls is not given here.

Key:
[1] = system: Candida albicans; experiment: Induction of ROS accumulation in mitochondria of Candida albicans SC5314 at 40 uM after 3 hrs by Fluorescence analysis; assay type: functional
How it was run: (§1)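 Cells were exposed 3 h to 40, 100 or 200 μM farnesol, with methanol control and H2O2 positive control. Washed cells were stained 30 min in the dark with a mix of dichlorodihydrofluorescein diacetate, propidium iodide and calcofluor white, then washed and viewed by confocal microscopy. % green (ROS) cells of all cells was scored, with red (necrotic) cells scored separately.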

[2] = system: Candida albicans; experiment: Increase in MCA1 expression in Candida albicans SC5314 at 100 uM after 4 hrs by quantitative PCR analysis; assay type: functional, organism-based
How it was run: (§2)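 Log-phase SC5314 exposed 4 h to farnesol (methanol vehicle control). cDNA diluted 1:20 and run in SYBR green real-time PCR: 15 min 95°C, then 35 cycles of 95°C 1 min, 58°C 30 s, 72°C 30 s, with a melt curve check. MCA1 level was calculated by 2^−ΔΔCT against ACT1 and RPP2B reference genes.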

[3] = system: Candida albicans; experiment: Induction of ROS accumulation in mitochondria of Candida albicans SC5314 at 100 uM after 3 hrs by Fluorescence analysis; assay type: functional; how it was run: as §1
[4] = system: Candida albicans; experiment: Upregulation of Manganese superoxide dismutase expression in Candida albicans SC5314 at 200 uM after 24 hrs by MALDI-TOF MS; assay type: functional, organism-based
How it was run: (§3)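 SC5314 grown overnight at 30°C, 120 rpm, in yeast nitrogen base (pH 7.0) with 50 mM glucose. Cells were washed in PBS and adjusted to OD600 0.1, then treated 24 h with farnesol from a methanol dilution; controls received methanol. Proteomes of treated and untreated cells were compared by 2-D SDS-PAGE and MALDI-TOF MS, with ProFound searches of the NCBI nonredundant database. Spots changed at least 1.5-fold in three independent experiments were counted.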

[5] = system: Candida albicans; experiment: Induction of apoptosis in Candida albicans SC5314 at 100 uM after 24 hrs by TUNEL assay; assay type: functional
How it was run: (§4)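 After 24 h in farnesol (40, 100, 200 μM), cells were PBS-washed, fixed in 4% paraformaldehyde (pH 7.4) 1 h at 20°C, and permeabilized 2 min on ice. They were labeled with 9:1 label:enzyme TUNEL mix 1 h at 37°C in the dark and examined by fluorescence microscopy at 515–565 nm. Flow cytometry counted % positive of 30,000 gated cells, gates set by no-enzyme and DNase-treated controls.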

[6] = system: Candida albicans; experiment: Upregulation of Heat shock protein 90 expression in Candida albicans SC5314 at 200 uM after 24 hrs by MALDI-TOF MS; assay type: functional, organism-based
How it was run: (§5)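 Overnight YNB-glucose SC5314 culture, PBS-washed, adjusted to OD600 0.1 and treated 24 h with 40 or 200 μM farnesol (methanol in controls). Proteomes were compared with untreated cells by 2D SDS-PAGE and MALDI-TOF MS, searched against NCBI nonredundant database. Spots were counted as changed at ≥1.5-fold in three independent experiments.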

[7] = system: Candida albicans; experiment: Downregulation of ATP synthase subunit D expression in Candida albicans SC5314 at 200 uM after 24 hrs by MALDI-TOF MS; assay type: functional, organism-based; how it was run: as §5
[8] = system: Candida albicans; experiment: Downregulation of Pyruvate kinase expression in Candida albicans SC5314 at 200 uM after 24 hrs by MALDI-TOF MS; assay type: functional, organism-based; how it was run: as §5
[9] = system: Candida albicans; experiment: Induction of ROS accumulation in mitochondria of Candida albicans SC5314 after 3 hrs by Fluorescence analysis; assay type: functional, organism-based; how it was run: as §1
[10] = system: Candida albicans; experiment: Downregulation of S-adenosylmethionine synthase expression in Candida albicans SC5314 at 200 uM after 24 hrs by MALDI-TOF MS; assay type: functional, organism-based; how it was run: as §5
[11] = system: Candida albicans; experiment: Down regulation of in MCA1 expression in Candida albicans SC5314 at 40 uM after 4 hrs by quantitative PCR analysis; assay type: functional, organism-based; how it was run: as §2
[12] = system: Candida albicans; experiment: Downregulation of Phosphoglycerate mutase expression in Candida albicans SC5314 at 40 uM after 24 hrs by MALDI-TOF MS; assay type: functional, organism-based; how it was run: as §5
[13] = system: Candida albicans; experiment: Downregulation of Glyceraldehyde-3-phosphate dehydrogenase expression in Candida albicans SC5314 at 200 uM after 24 hrs by MALDI-TOF MS; assay type: functional, organism-based; how it was run: as §5
[14] = system: Candida albicans; experiment: Upregulation of Pyruvate decarboxylase expression in Candida albicans SC5314 at 40 uM after 24 hrs by MALDI-TOF MS; assay type: functional, organism-based; how it was run: as §3
[15] = system: Candida albicans; experiment: Upregulation of NADH-cytochrome b5 reductase expression in Candida albicans SC5314 at 200 uM after 24 hrs by MALDI-TOF MS; assay type: functional, organism-based; how it was run: as §3
[16] = system: Candida albicans; experiment: Downregulation of Enolase expression in Candida albicans SC5314 at 40 uM after 24 hrs by MALDI-TOF MS; assay type: functional, organism-based; how it was run: as §5
[17] = system: Candida albicans; experiment: Induction of apoptosis in Candida albicans SC5314 at 40 uM after 24 hrs by TUNEL assay; assay type: functional; how it was run: as §4
[18] = system: Candida albicans; experiment: Increase in MCA1 expression in Candida albicans SC5314 at 10 mM after 4 hrs by quantitative PCR analysis
[19] = system: Candida albicans; experiment: Upregulation of Aldose reductase expression in Candida albicans SC5314 at 200 uM after 24 hrs by MALDI-TOF MS; assay type: functional, organism-based; how it was run: as §5
[20] = system: Candida albicans; experiment: Induction of apoptosis in Candida albicans SC5314 assessed as activation of caspase activity at 40 uM after 3 hrs by Fluorescence analysis; assay type: functional
How it was run: (§6)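 Active caspases in farnesol-exposed cells (40, 100, 200 μM; methanol control, H2O2 positive control) were detected with a FLICA kit per manufacturer. Cells were examined by confocal microscopy, with green-fluorescing cells counted as caspase-positive and unstained cells as nonapoptotic. Percentage of positive cells was recorded.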

[21] = system: Candida albicans; experiment: Downregulation of GRE3 expression in Candida albicans SC5314 at 40 uM after 24 hrs by MALDI-TOF MS; assay type: functional, organism-based; how it was run: as §5
[22] = system: Candida albicans; experiment: Induction of apoptosis in Candida albicans SC5314 assessed as mitochondrial degradation at 40 uM after 3 hrs by Fluorescence analysis; assay type: functional
How it was run: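 Farnesol-exposed SC5314 (40, 100, 200 μM; methanol control, H2O2 positive control) stained with a MitoPT mitochondrial permeability transition dye per kit instructions. Cells imaged by confocal microscopy: red mitochondrial aggregates in healthy cells, dispersed green signal in apoptotic cells. Percentage of cells with degradation was recorded.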

[23] = system: Candida albicans; experiment: Upregulation of 6-Phosphogluconate dehydrogenase expression in Candida albicans SC5314 at 40 uM after 24 hrs by MALDI-TOF MS; assay type: functional, organism-based; how it was run: as §5
[24] = system: Candida albicans; experiment: Induction of apoptosis in Candida albicans SC5314 assessed as activation of caspase activity at 100 uM after 3 hrs by Fluorescence analysis; assay type: functional
How it was run: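 SC5314 grown overnight at 30°C (120 rpm) in yeast nitrogen base pH 7.0 with 50 mM glucose, PBS-washed, set to OD600 0.1, then exposed to farnesol (40, 100, 200 μM; methanol diluent). Active caspases detected in situ with a FLICA kit per the manufacturer; green cells imaged by confocal microscopy (Cy2/Cy3). Controls: methanol vehicle and hydrogen peroxide. Done on three or more occasions.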

[25] = system: Candida albicans; experiment: Induction of apoptosis in Candida albicans SC5314 assessed as activation of caspase activity at 200 uM after 3 hrs by Fluorescence analysis; assay type: functional; how it was run: as §6

Question: Which results are given for CC(C)=CCC/C(C)=C/CC/C(C)=C/CO [FARNESOL]?
Answer: Activity [1]: 26%; Activity [2]: inactive; Activity [3]: 80%; Activity [4]: Active; Activity [5]: 10.2%; Activity [6]: Active; Activity [7]: Active; Activity [8]: Active; Activity [9]: Active; Activity [10]: Active; Activity [11]: inactive; Activity [12]: Active; Activity [13]: Active; Activity [14]: Active; Activity [15]: Active; Activity [16]: Active; Activity [17]: 2%; Activity [18]: Active; Activity [19]: Active; Activity [20]: 5%; Activity [21]: Active; Activity [22]: 90%; Activity [23]: Active; Activity [24]: 13%; Activity [25]: 84%
